Structures are written as SMILES.

The subject of this assay is RAW264.7. Nature of the assay: Antiinflammatory activity in mouse RAW264.7 cells assessed as inhibition of LPS-induced NO production by MTT assay. The assay is classed as functional, cell-based. The note with it: in the assay text read “Griess assay” for “MTT assay”. In a few lines: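 RAW 264.7 mouse macrophages in RPMI 1640 with 10% heat-inactivated FBS, penicillin and streptomycin, seeded 1 × 10⁵ cells/well, adhered 2 h at 37 °C, 5% CO₂. Stimulated with LPS 1 µg/mL for 24 h with or without test agents at various concentrations (DMSO, 0.2% v/v final). Supernatant nitrite read with Griess reagent against a nitrite standard line. MTT viability after 24 h.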
A general note: Tetrazolium dyes change colour on reduction, which living cells bring about.
For the compound `C[C@]12CCC(=O)C=C1CC[C@@H]1[C@@H]2[C@@H](O)C[C@@]2(C)[C@H]1CC[C@]2(O)C(=O)CO` [HYDROCORTISONE], the IC50 – broadly, the point on the concentration scale where inhibition reaches its midpoint – came to 40.6 µM.

Consider `Oc1ccc(/C=C/CC[C@H](O)CCc2ccc(O)c(O)c2)cc1`, for which the IC50 is 42 µM.

As for `Oc1ccc(CC[C@H](O)CC/C=C/c2ccccc2)cc1O`, the IC50 is 7.34 µM.

Turning to `CC(=O)O[C@@H](CCCCc1ccc(O)cc1)CCc1ccc(O)c(O)c1`, the half-inhibitory concentration (IC50) is 49.5 µM.

For `COc1cc(CCC(=O)/C=C/CCc2ccc(O)cc2)ccc1O`, the IC50 is 2.69 µM.

For `O=C(/C=C/C=C/c1ccc(O)cc1)CCc1ccc(O)cc1`, the IC50 was found to be 4.79 µM.

Turning to `Oc1ccc(/C=C/CC[C@H](O)CCc2ccc(O)cc2)cc1`, the IC50 is 9.83 µM.

Consider `Oc1ccc(/C=C/CC[C@@H](O)CCc2ccc(O)cc2)cc1`, for which the IC50 came out at 16.1 µM.

For the compound `COc1ccc2c(c1)c(CC(=O)O)c(C)n2C(=O)c1ccc(Cl)cc1` [INDOMETHACIN], the IC50 was found to be 13 µM.

Consider `Oc1ccc(CCCC[C@@H](O)CCc2ccc(O)c(O)c2)cc1`, for which the 50% inhibitory concentration (IC50) was 9.66 µM.

For `Oc1ccc(CCCC[C@H](O)CCc2ccc(O)c(O)c2)cc1`, the IC50 was determined as 5.83 µM.

As to `O=C(CC/C=C/c1ccc(O)cc1)CCc1ccc(O)cc1`, the IC50 is 8.93 µM.

In the case of `COc1cc(CCC(=O)CCCCc2ccc(O)cc2)ccc1O`, the concentration for half-maximal inhibition (IC50) turned out to be 10.6 µM.

As for `O=C(CC/C=C/c1ccccc1)CCc1ccc(O)cc1`, the half-maximal inhibitory concentration (IC50) turned out to be 6.98 µM.

Turning to `CC(=O)O[C@@H](CC/C=C/c1ccc(O)cc1)CCc1ccc(O)c(O)c1`, the IC50 is 6.54 µM.

Take `CC(=O)O[C@H](CCCCc1ccc(O)cc1)CCc1ccc(O)c(O)c1`: the IC50 was 28.5 µM.

As for `O=C(CCCCc1ccc(O)cc1)CCc1ccc(O)cc1`, the IC50 stood at 5.58 µM.

`Oc1ccc(/C=C/CC[C@@H](O)CCc2ccc(O)c(O)c2)cc1`: the half-maximal inhibitory concentration (IC50) was found to be 20.6 µM.

Take `CC(=O)O[C@H](CC/C=C/c1ccc(O)cc1)CCc1ccc(O)c(O)c1`: the IC50 was found to be 15.6 µM.

Turning to `Oc1ccc(CC[C@@H](O)CC/C=C/c2ccccc2)cc1O`, the IC50 turned out to be 3.86 µM.
